From the EternaBench riboswitch data come the findings set out here.

The test system of the data set is MS2 coat protein. As to the kind of experiment: apparent Kd, MS2 coat protein; higher = weaker binding; RNA-MaP array; FMN 200 µM where present. In short, it runs like this: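 Binding was read on Illumina sequencing-chip clusters where stalled E. coli RNA polymerase had transcribed each design. A titration of SNAP-549-labelled MS2 coat protein began at 0.7 or 1.5 nM and doubled to 3 µM, once without ligand and once with constant ligand, in 100 mM Tris-HCl pH 7.5, 80 mM KCl, 4 mM MgCl2, BSA, DTT, yeast tRNA and Tween-20. The apparent Kd is the median of filtered per-cluster binding-curve fits, based on green signal normalised to red-channel RNA signal and control-cluster median Fmax.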

Where [1] appears, read: designed as: OFF switch for flavin mononucleotide, no ligand.
Setting [2] is: ligand present: flavin mononucleotide, designed as: OFF switch for flavin mononucleotide.
Setting [3] is: designed as: ON switch for flavin mononucleotide, no ligand.
Setting [4] is: ligand present: flavin mononucleotide, designed as: ON switch for flavin mononucleotide.

The apparent Kd is a dissociation constant that holds for the conditions of the assay.

Consider “AGAUAACAUGAGGAUCACCCAUGUGAGGAUAUUUACUCAAGAGCUUCGGCUCUCAGGUGAAGAAGGCACAAUGA”, for which the “apparent Kd” value turned out to be 55.9 nM under setting [1] and 83.4 nM under setting [2].
The like results for “UUUGUCUGUGUGAGGAUAUACUUUGUUUGGUCGUUGUAGAAGGCACAUGAGGAUCACCCAUGUAGUUUGUUGUG” were, in that order, 20.4 nM and 22.9 nM.
As to “ACAUGAGGAUCACCCAUGUAUACAUAGGAUAUUGGUGAUCAGGCAUGUUAUACAGGAUAUGUCUGCGAGAAGGAUGCACGUUGC”, the “apparent Kd” value is, setting by setting: under setting [3], 680 nM; under setting [4], 476 nM.
Take “GAAUCGAAAAUACGAGCAUGUACACAGGAUAUCCCGUGACAUGAGGAUCACCCAUGUAACACAUUGGAGAAGGGUGUUCACGUA”: the “apparent Kd” value turned out to be 153 nM under setting [3] and 14.8 nM under setting [4].
The matching figures for “GUGGUGGGUUGAGGAUAUUGGUUGUUGUUGUCCCACAUGAGGAUCACCCAUGUGGGUUGUGGUUUUGAGAAGGUUGGUUGCCGG”: 18.8 nM and 16.6 nM.
In the case of “AAAUUGUGAGGAUAUUCGAUGUACUCGGAGACGAGUAUAUCGGAGAAGGCACAUGAGGAUCACCCAUGUUCCUU”, the “apparent Kd” value under setting [1] is 17.6 nM and the “apparent Kd” value under setting [2] was 92.6 nM.
The like results for “UUCUUCAGGUCAGGAUAUGCACAAGUUCAACGAGCAGAAGGGACAUGAGGAUCACCCAUGUAAAGGGCACCGGCUAACGUUCGA” were, in that order, 258 nM and 182 nM.
The like results for “AAUUUACAGGCAGGAUAUACAUGAGGAUCACCCAUGUAAUCAUAUGAUAUUUUUUUUGUAUGAGUGUAGAAGGGCCAAAUAAAA” were, in that order, 7.79 nM and 7.99 nM.
Regarding “AGCGUCGGCACAGGAUAUGAGAUGCCGGCAGACAUGAGGAUCACCCAUGUAAGCGACCCAGGCAGUCAGAAGGGUGAUCGACAA”, the “apparent Kd” value under setting [3] came out at 121 nM and the “apparent Kd” value under setting [4] came to 65 nM.
With “GUUAGUAUCUAGGAUAUCUAGUACAUAGUAUCUAGAGAAGGAGAUACAUGAGGAUCACCCAUGUUCUGUGUUCU”, the “apparent Kd” value amounted to 25.4 nM under setting [1] and 70.4 nM under setting [2].
With “AGGGAUAAAGGAUAUACAUGAGGAUCACCCAUGUUGAGGAAGGUUAGAGGUGGCGAUAGUAGAAGGUUAGGUAG”, the “apparent Kd” value by setting is: under setting [1], 89.2 nM; under setting [2], 54.7 nM.
The like results for “GUCUACCUAGGAUAUACAUGAGGAUCACCCAUGUACAGUUUCGUCUAGGGAUACUCGCGUAGAAGGAGGUAGAU” were, in that order, 32.2 nM and 22.9 nM.
The matching figures for “AAUAACAGAGGAUAUACUAUUUUAUGUGUUUAUUGUUUUAAACAUGAGGAUCACCCAUGUAGAAGGCUGAAUAA”: 29.3 nM and 44.3 nM.
Turning to “AAAAGACAUGAGGAUCACCCAUGUCAAGACAUGGGAGGAUAUGCAUGGAAAACAUGCUGUGCAGAAGGCUCAUGUC”, the “apparent Kd” value reads like this: under setting [3], 32.6 nM; under setting [4], 22.4 nM.
The matching figures for “UUGGACGUCGUAGGAUAUGUAGGAUAUUCCUACAUGAGGAUCACCCAUGUUGACAUGGAAGAAGGACAGACGGACGAUGUCCAU”: 337 nM and 8.52 nM.
As to “AUUGUUAAGUUAGGAUAUAGUAAAAUAAUUUAGUUAGAAGGAGCUCACAUGAGGAUCACCCAUGUAAGAGGAUCACCCAUGUAU”, the “apparent Kd” value runs as follows: under setting [1], 25.6 nM; under setting [2], 20.1 nM.
The matching figures for “UUAUGAGAGCAGGAUAUCUUAUUUUUUUUUUAAAGAGAAGGGCUCACAUGAGGAUCACCCAUGUGGUCCUAGAU”: 42.8 nM and 75.6 nM.
The like results for “ACAUGAGGAUCACCCAUGUUUACAUGGAUUAUUAAUCUUUGAUAGGAUAUGUUAGUUAAGUAUUUACAGAAGGAUCAAUACCAA” were, in that order, 15.9 nM and 12.2 nM.
The like results for “UGUGCGUUGAUCUUCGAUCGUUGUACAUGAGGAUCACCCAUGUAGGAUAUUCUAAGACGCAGAUAGGAGAAGGACAUUGGUAUU” were, in that order, 10.6 nM and 19.4 nM.
Regarding “AUUAUGUAAGGAUAUCUUACAUGUGACUUCGGUCACUGUUCAGAGAAGGUACAUGAGGAUCACCCAUGUAGAAC”, the “apparent Kd” value by setting is: under setting [1], 17.9 nM; under setting [2], 18.4 nM.
The like results for “AAAUCAGUAGGAUAUACGAUUUUAUACUAGAUAGAGGAACCACAUGAGGAUCACCCAUGUAGAAGGACUAGAUA” were, in that order, 14.6 nM and 14.9 nM.
Turning to “UAUUUAUAAUAUAUUAACAUGAGGAUCACCCAUGUCGCUAGACAGGAUAUAUUUUAUUUUUUUAAGUAGAAGGGUCAUAUAUUU”, the “apparent Kd” value came to 68 nM under setting [3] and 85.9 nM under setting [4].
“UAUCGUUCCGAGGAUAUGAGGCGACUGGCGCGAUCAGAAGGCGGAACAUGAGGAUCACCCAUGUUCCUUACCUU”: the “apparent Kd” value by setting is: under setting [1], 12.2 nM; under setting [2], 20.5 nM.
The like results for “CGGGAGUCAGGAUAUACGAACAUGUCGCCAGAUGUCAUGGUACAUGAGGAUCACCCAUGUAGAAGGGAGGCGGU” were, in that order, 50.6 nM and 30.5 nM.
The like results for “GUUCUUCCUGUAAGGAUAUCCAUGUGUCAGUUUAUGGAGAAGGUACAUGAGGAUCACCCAUGUCACCCGCGUUA” were, in that order, 18.4 nM and 51.2 nM.
Consider “ACGACAAAAGUCGAACGAUGUAGCAGAAGGACAUGAGGAUCACCCAUGUAAAAUGUAACAGCCAUGUAGGAUAUGCUACAUCGA”, for which the “apparent Kd” value runs as follows: under setting [1], 31.4 nM; under setting [2], 288 nM.
The like results for “UGAUAGGACAGAGGAUAUACGGAUAGGAUCUACUAUCAAACAGGUCCUACAUGAGGAUCACCCAUGUAGAAGGCUGUCCUAUCU” were, in that order, 22.9 nM and 111 nM.
“GGUAGAGAGCAGGAUAUCUUGGGUAAGUAUUGUAGAGAAGGGCUCACAUGAGGAUCACCCAUGUGGUCCAAGAU”: the “apparent Kd” value under setting [1] amounted to 13.9 nM and the “apparent Kd” value under setting [2] was 29.8 nM.
The like results for “UGCUGGUGACAGCAUCCAUCAAAACAUGAGGAUCACCCAUGUAGAAGGCUGUACGGUUACCGUACAGAGGAUAUACAAUGAUGU” were, in that order, 13.2 nM and 23.6 nM.
With “AUCAGCUCGUCAGGAUAUACGUUACUGCGUCAGCAGUGUGGUAAGAUCACAUGAGGAUCACCCAUGUAGAAGGGACGAGCUGAU”, the “apparent Kd” value reads like this: under setting [1], 61.8 nM; under setting [2], 653 nM.
The like results for “GAGCAGGUAAUAAAGUAGAAAUACAUGAGGAUCACCCAUGUAUAGGAUAUCGUCAGGAAUACUGACGAGAAGGAUACAUCCUGC” were, in that order, 14.2 nM and 18.1 nM.
The like results for “AGAUGACAAUGUCAUCUUCGACGGACAUGAGGAUCACCCAUGUAGGAUAUGCUACUCAAAGAGUAGCAGAAGGACAUGUGUCUU” were, in that order, 22.2 nM and 74.8 nM.
Consider “UCAUUUCAGAAAGGAUAUUAAUUCAUGACGAUACAUGAGGAUCACCCAUGUUAAGAAGGUUCUAAUACAAAUAAUGCAUUGUUC”, for which the “apparent Kd” value is, setting by setting: under setting [1], 13.2 nM; under setting [2], 10.5 nM.
For “UGGAUCAUCGGAGGAUAUCAUGUGUAAACAUGAGGAUCACCCAUGUCGUACGAGAGUACGGAGAUUGAGAAGGCCGAUGAUCCU”, the “apparent Kd” value was 85.4 nM under setting [3] and 16.4 nM under setting [4].
The like results for “UGGUACUAGGGAGGAUAUGGGAAGAUACAUGAGGAUCACCCAUGUUUAAGAAUGCCGAGUGGCAACUAGAAGGCCCUAGUACCU” were, in that order, 478 nM and 20.5 nM.
Regarding “AAGUUAUUAGGAUAUACUUGUGCGAUUUAUACGUUGAUAUUACAUGAGGAUCACCCAUGUAGAAGGAAUAAAAA”, the “apparent Kd” value under setting [1] was 20.8 nM and the “apparent Kd” value under setting [2] came out at 17.4 nM.
With “UUACAUACAAAGGUACAUGAGGAUCACCCAUGUUUGUUGGGAAGAAGGGUAACAGUACUACAUAUAUAGGAUAUUUCACAAAUG”, the “apparent Kd” value reads like this: under setting [3], 106 nM; under setting [4], 73.4 nM.
The matching figures for “UGGUACUAGGGAGGAUAUGGGAAGAUACAUGAGGAUCACCCAUGUUUAAGAAUGCCGAGAGGCAUCUAGAAGGCCCUAGUACCU”: 877 nM and 115 nM.
The matching figures for “ACAUGAGGAUCACCCAUGUAAAAUGAAGAAGGUAUAUACUUGAGGAUCACCCAUGUACAUGGGAGUAAGGAUAUUCUAAUAAUU”: 13.2 nM and 11.3 nM.
The like results for “AAAAAACAUGAGGAUCACCCAUGUGAAAAUAUGGGAGGAUAUACAAACACGAAAGUGAAAGUAGAAGGCCUAAAAA” were, in that order, 97 nM and 25.6 nM.
For “UGAGUCUGCUGAGGAUAUUGCUCGUGCGUACAUGAGGAUCACCCAUGUGUCUUGAUCCUCUUCUGCAAGAAGGCAGCUCUCUCU”, the “apparent Kd” value by setting is: under setting [1], 775 nM; under setting [2], 444 nM.
“ACAUAAAUUCGAGGAUAUCGGUGAUAUAAUUUACGAGAAGGCGAUAAAUGUUAUAAACUUAUAGACAUGAGGAUCACCCAUGUA”: the “apparent Kd” value by setting is: under setting [3], 35.1 nM; under setting [4], 32.5 nM.
Take “CGAUGCAGAGGAUAUACAUGAGGAUCACCCAUGUACCUACUCGGGCGUCCUCUUAGAUGUAGAAGGCUGACACU”: the “apparent Kd” value by setting is: under setting [1], 62.6 nM; under setting [2], 72 nM.
Consider “AAAAAACAUGAGGAUCACCCAUGUAAGGAUAUCGUGCAGAAAAAAAAAAAAAACUGCACGAGAAGGUACUUGGA”, for which the “apparent Kd” value under setting [1] is 81 nM and the “apparent Kd” value under setting [2] came out at 143 nM.
The matching figures for “AUGCCGUGCAGAGCGCGACGGCGAACAUGAGGAUCACCCAUGUAGGAUAUACUACACAAAGUGUAGUAGAAGGACGUGCGACAA”: 24.6 nM and 38.6 nM.
For “CGAUAUUAUGCAGGAUAUCUUUCUUGAAUGAGGAGAGAAGGGCAUAGGGAGACAUAAGCCUUAUUACAUGAGGAUCACCCAUGU”, the “apparent Kd” value runs as follows: under setting [1], 10.9 nM; under setting [2], 9.5 nM.
For the sequence “UGGAUCAUCGGAGGAUAUCAUGUAGAUACAUGAGGAUCACCCAUGUCGUACGAGAGUACGGAGAUUGAGAAGGCCGAUGAUCCU”, the “apparent Kd” value under setting [3] amounted to 31.6 nM and the “apparent Kd” value under setting [4] amounted to 14.8 nM.
“GGAAAUCAUGUAGGAUAUGCAUGGCGAAGCUACGCAGAAGGACAUGAGGAUCACCCAUGUUAUAGCGUCCGAGAAAGGAUGCGA”: the “apparent Kd” value under setting [1] is 55.6 nM and the “apparent Kd” value under setting [2] worked out at 114 nM.
